# ChEMBL document CHEMBL1130199, “Differentiation between partial agonists and neutral 5-HT1B antagonists by chemical modulation of 3-[3-(N,N-dimethylamino)propyl]-4-hydroxy- N-[4-(pyridin-4-yl)phenyl]benzamide (GR-55562)” (J Med Chem, 1997)
# Experiments:
# [1] = molecular target: T1, 5-hydroxytryptamine receptor 1B (Homo sapiens, UniProt P28222); test: Binding affinity for 5-hydroxytryptamine 1B receptor in C6-glial transfected cell type using [3H]GR-125743 as radioligand
# Outline: (§1)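 Radioligand binding on membranes from HeLa/HA7 cells (h5-HT1A), transfected Cos-7 cells (h5-HT1D) or C6-glia cells stably transfected with h5-HT1B. Values are mean or mean ± SD of 2–3 independent experiments, each in triplicate.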
# [2] = Determined KB value of the compound; assay type: functional
# Outline: (§2)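 Membranes of C6-glia cells stably expressing h5-HT1B were preincubated with zolmitriptan concentration series, with or without antagonist (1 μM or 10 μM), in 20 mM Hepes pH 7.4 containing 30 μM GDP, 100 mM NaCl, 3 mM MgCl2 and 0.2 mM ascorbic acid, 30 min at 25 °C. [35S]GTPγS (500 pM) was then added for 30 min. pA2 was derived from concentration ratios. Mean ± SD of 2–4 experiments, each in triplicate.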
# [3] = Antagonism of the zolmitriptan-mediated response tested at 1 uM; assay type: functional; outline: as §2
# [4] = molecular target: T2, 5-hydroxytryptamine receptor 1A (Homo sapiens, UniProt P08908); test: Binding affinity for 5-hydroxytryptamine 1A receptor in HeLa transfected cell type using [3H]8-OH-DPAT as radioligand; outline: as §1
# T2 sequence (P08908 whole entry): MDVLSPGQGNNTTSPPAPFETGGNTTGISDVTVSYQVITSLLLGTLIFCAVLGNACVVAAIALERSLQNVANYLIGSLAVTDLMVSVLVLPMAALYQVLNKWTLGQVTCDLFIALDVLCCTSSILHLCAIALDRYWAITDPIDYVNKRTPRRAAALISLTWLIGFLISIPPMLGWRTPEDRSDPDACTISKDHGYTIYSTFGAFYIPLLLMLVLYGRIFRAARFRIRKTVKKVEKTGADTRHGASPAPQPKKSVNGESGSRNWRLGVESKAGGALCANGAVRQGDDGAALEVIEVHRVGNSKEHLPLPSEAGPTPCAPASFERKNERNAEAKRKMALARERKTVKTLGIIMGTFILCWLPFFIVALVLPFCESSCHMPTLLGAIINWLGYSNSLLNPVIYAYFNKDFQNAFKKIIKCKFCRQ
# [5] = molecular target: T1, 5-hydroxytryptamine receptor 1B; test: Intrinsic activity for Antagonism of 5-hydroxytryptamine 1B receptor-mediated stimulation of [35S]GTP gamma S binding; assay type: functional
# Outline: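 [35S]GTPγS binding to C6-glia/h5-HT1B membranes (20–120 μg protein) in 20 mM Hepes pH 7.4 with 30 μM GDP, 100 mM NaCl, 3 mM MgCl2 and 0.2 mM ascorbate. Compound was incubated 30 min at 25 °C, then 500 pM [35S]GTPγS was added for 30 min. Emax is given as % of the response to 10 μM 5-HT, and EC50 is relative to each compound's own maximum. Mean ± SD of 2–4 experiments, each in triplicate.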
# [6] = molecular target: T1, 5-hydroxytryptamine receptor 1B; test: Binding affinity for 5-hydroxytryptamine 1B receptor in C6-glial transfected cell type using [3H]5-CT as radioligand; outline: as §1
# [7] = molecular target: 5-hydroxytryptamine receptor 1D (Homo sapiens, UniProt P28221); test: Binding affinity for 5-hydroxytryptamine 1D receptor in Cos-7 transfected cell type using [3H]5-CT as radioligand; outline: as §1
# 5-hydroxytryptamine receptor 1D, sequence (P28221 whole entry): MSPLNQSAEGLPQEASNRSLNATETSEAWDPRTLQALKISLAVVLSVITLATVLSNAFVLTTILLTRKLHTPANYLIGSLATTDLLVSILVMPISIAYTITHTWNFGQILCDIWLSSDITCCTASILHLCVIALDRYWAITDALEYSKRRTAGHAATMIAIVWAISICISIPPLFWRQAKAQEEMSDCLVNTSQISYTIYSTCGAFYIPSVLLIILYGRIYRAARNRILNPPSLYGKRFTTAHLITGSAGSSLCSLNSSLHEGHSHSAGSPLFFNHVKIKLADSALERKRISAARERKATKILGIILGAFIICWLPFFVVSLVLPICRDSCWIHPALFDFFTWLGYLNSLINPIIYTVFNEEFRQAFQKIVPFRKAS
# [8] = Antagonism of the zolmitriptan-mediated response tested at 10 uM; assay type: functional; outline: as §2
# T1 sequence (P28222 whole entry): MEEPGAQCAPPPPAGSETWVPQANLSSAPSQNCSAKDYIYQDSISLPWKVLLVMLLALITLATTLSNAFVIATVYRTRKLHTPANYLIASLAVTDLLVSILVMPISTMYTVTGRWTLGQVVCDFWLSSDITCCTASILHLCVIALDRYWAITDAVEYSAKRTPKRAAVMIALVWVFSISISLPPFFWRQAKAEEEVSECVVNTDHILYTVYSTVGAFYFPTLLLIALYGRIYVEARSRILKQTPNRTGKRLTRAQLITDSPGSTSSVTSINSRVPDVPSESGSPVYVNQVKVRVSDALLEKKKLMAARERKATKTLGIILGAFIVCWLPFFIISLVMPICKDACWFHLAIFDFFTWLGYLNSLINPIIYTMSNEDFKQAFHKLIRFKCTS
SMILES,Ki [1] [µM],EC50 [3] [µM],Ki [4] [µM],Activity [5],Ki [6] [µM],Ki [7] [µM],EC50 [8] [µM],Kb [2] [µM]
COc1ccc(C(=O)Nc2ccc(-c3ccncc3)cc2)cc1CCCN(C)C,0.0154,2.85,> 1,4,0.0701,0.54,,0.0227
COc1ccc(C(=O)Nc2ccc(-c3ccncc3)cc2)cc1C#CCN(C)C,0.0223,,> 1,32.3,0.0162,1.2,0.837,
CN(C)CCCc1cc(C(=O)Nc2ccc(-c3ccncc3)cc2)ccc1O [GR-55562],0.014,3,0.842,-3.7,0.0121,0.7,,0.0213

# Continued, in another order:
Ki [1] [µM],EC50 [3] [µM],Ki [4] [µM],Activity [5],Ki [6] [µM],Ki [7] [µM],EC50 [8] [µM],SMILES,Kb [2] [µM]
0.0061,3.3,0.633,2.3,0.019,0.169,,COc1ccc(C(=O)Nc2ccc(-c3ccncc3)cc2)cc1C=CCN(C)C,0.0194
0.0188,,> 1,23,0.0136,0.56,4.3,COc1ccc(C(=O)Nc2ccc(-c3ccncc3)cc2)cc1/C=C/CN(C)C,
